PMC3819105 (Biomaterials science, 2013)
Where a SMILES comes first, the peptide text is derived from it. [ ]: non-standard residue; d: D form. Hica(2S) = CC(C)C[C@H](O)C(=O)O

What was measured:
C3H10T½ cells = assay: 3D microgel cell culture; type: cell-based, mouse; conditions: C3H10T½ cells in hydrogel
Method in brief: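 Cells kept in Eagle's Basal Medium with 10% FBS, L-glutamine, 1 mM sodium pyruvate and non-essential amino acids. They were trypsinized, resuspended at 6,000 cells/µL in 10% sucrose with antibiotics, and mixed 1:2 with 22.5 mM aqueous peptide. The mixture (2,000 cells/µL) was pipetted into culture medium in 4–5 µL droplets to gel. Phase contrast imaging at day 3. MTS at 4 h, 3 and 5 days; mean ± SD of 3 wells.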

[1] = Solubility limit in water; type: physicochemical
[2] = Macroscopic hydrogel degradation visualised with Congo red; type: physicochemical
Method in brief: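 50 µM Congo red added to the aqueous peptide solution (sonicated, held overnight at room temperature) while making 15 mM gels. Gels pipetted into multi-well dishes, immersed in PBS at 37°C and photographed over 28 days.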

[3] = TEM of nanofiber formation and degradation; type: physicochemical; conditions: 2 mM in PBS, 37°C, 7 days
[4] = Oscillating rheometry of hydrogels; type: physicochemical
Method in brief: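 Peptide held overnight in water at 30 or 15 mM, cast on a glass slide inside an 8-mm filter-paper ring, and gelled under a PBS overlay for 2 h. PBS removed, parallel-plate frequency sweep 0.1–3.162 Hz at 0.1% strain, harmonic distortion under 10%. For ageing, gels held submerged in PBS at 37°C for 1 or 3 days. Mean ± SD of 3–5 separate gels; G'/G'' at 1 Hz compared by ANOVA-Tukey or t-test, p<0.05.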

α-chymotrypsin = conditions: cited from earlier work
papain = conditions: cited from earlier work
trypsin = conditions: cited from earlier work

solubility [1] [mM] | Time for which integrity of acellular hydrogel could be maintained ([2]; 15 mM acellular hydrogel, PBS, 37°C) | Gel appearance over 28 days (Congo red stained) ([2]; 15 mM hydrogel, immersed in PBS at 37°C, 28 days, representative of 3 gels) | Nanofiber state by TEM at day 7 [3] | Storage modulus of hydrogel ([4]; 30 mM hydrogel, PBS-gelled 2 hours, 0.1% strain, mean of 3 – 5 samples) [kPa] | Storage modulus (G') relative to Q11 hydrogel ([4]; 30 mM hydrogels, PBS-gelled 2 hours, 0.1% strain, calculated at 1 Hz) | Change of hydrogel moduli (G', G'') over time ([4]; hydrogels submerged in PBS, 37°C, up to day 3) | Compound | Proliferation of encapsulated cells (C3H10T½ cells; over 5 days, MTS assay, 3 wells) | Morphology of encapsulated cells (C3H10T½ cells; phase contrast) | Resistance to proteolysis (α-chymotrypsin) | Resistance to proteolysis (papain) | Resistance to proteolysis (trypsin)
≥ 30 | about 14 days | faded and disappeared | shorter and thinner | > 100 | about 6 times | decreased significantly | CC(=O)N[C@@H](CCC(N)=O)C(=O)N[C@@H](CCC(N)=O)C(=O)N[C@@H](CCCCN)C(=O)N[C@@H](Cc1ccccc1)C(=O)N[C@@H](CCC(N)=O)C(=O)O[C@@H](CC(C)C)C(=O)N[C@@H](CCC(N)=O)C(=O)N[C@@H](Cc1ccccc1)C(=O)N[C@@H](CCC(=O)O)C(=O)N[C@@H](CCC(N)=O)C(=O)N[C@@H](CCC(N)=O)C(N)=O [Depsi-L] (Ac-QQKFQ[Hica(2S)]QFEQQ-NH2; N-terminus assumed) | proliferated | more spread morphology |  |  | 
 |  |  |  |  |  |  | (AEAEAKAK)2 |  |  | highly resistant | highly resistant | highly resistant
